Laboratory results reported in ChEMBL document CHEMBL4177770, “Discovery of MK-6169, a Potent Pan-Genotype Hepatitis C Virus NS5A Inhibitor with Optimized Activity against Common Resistance-Associated Substitutions” (J Med Chem, 2018).

Tests used:
[1] = target: T1, Nonstructural protein 5A (Hepatitis C virus) (UniProt Q5L478); assay: Inhibition of NS5A in HCV genotype 1b infected in HuH7 replicon cells assessed as decrease in viral replication after 3 days by RT-PCR method; assay type: cell-based; conditions: Hepatitis C virus subtype 1b
T1 sequence (whole entry): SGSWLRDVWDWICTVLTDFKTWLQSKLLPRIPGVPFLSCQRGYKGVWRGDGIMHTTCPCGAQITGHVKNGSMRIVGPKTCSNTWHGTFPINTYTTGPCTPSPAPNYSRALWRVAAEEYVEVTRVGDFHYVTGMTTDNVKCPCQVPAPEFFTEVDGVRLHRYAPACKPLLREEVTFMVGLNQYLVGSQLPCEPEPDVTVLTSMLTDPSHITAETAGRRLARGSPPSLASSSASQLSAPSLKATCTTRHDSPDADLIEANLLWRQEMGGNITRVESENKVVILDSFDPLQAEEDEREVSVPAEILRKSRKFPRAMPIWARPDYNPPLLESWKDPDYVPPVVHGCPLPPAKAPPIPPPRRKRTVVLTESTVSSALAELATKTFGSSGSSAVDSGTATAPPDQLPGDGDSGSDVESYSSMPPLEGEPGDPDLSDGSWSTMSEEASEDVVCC

[2] = target: T1, Nonstructural protein 5A (Hepatitis C virus); assay: Inhibition of NS5A L31M mutant in HCV genotype 2b infected in HuH7 replicon cells assessed as decrease in viral replication after 3 days by RT-PCR method; assay type: cell-based; conditions: Hepatitis C virus subtype 2b
[3] = Clearance in Beagle dog at 1 mg/kg, iv by LC/MS method; assay type: ADME, organism-based, Canis lupus familiaris; conditions: in vivo
Outline: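 Beagle dogs, two animals per group, dosed IV at 1 mg/kg in 60% PEG200. Plasma was prepared from collected blood by centrifugation, and compound was quantified by LC/MS.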

[4] = Cmax in Wistar Han rat at 10 mg/kg, po by LC/MS method; assay type: ADME, organism-based; set-up: dose 10 mg/kg, route oral; conditions: in vivo
Outline: (§1)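 Male Wistar Han rats, two per dosing group, dosed orally at 10 mg/kg in 10% TWEEN. Plasma was separated from collected blood by centrifugation and analysed by LC/MS.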

[5] = Cmax in Beagle dog at 5 mg/kg, po by LC/MS method; assay type: ADME, organism-based, Canis lupus familiaris; set-up: dose 5 mg/kg, route oral; conditions: in vivo
Outline: (§2)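 Beagle dogs, two animals per dosing group. Oral dose was given in 10% TWEEN. Blood was collected and spun to plasma, and plasma compound levels were measured by LC/MS.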

[6] = Oral bioavailability in Wistar Han rat at 10 mg/kg by LC/MS method; assay type: ADME, organism-based; conditions: in vivo; outline: as §1
[7] = Oral bioavailability in Beagle dog at 5 mg/kg by LC/MS method; assay type: ADME, organism-based, Canis lupus familiaris; conditions: in vivo; outline: as §2
[8] = Tmax in Wistar Han rat at 10 mg/kg, po by LC/MS method; assay type: ADME, organism-based; conditions: in vivo; outline: as §1
[9] = MRT in Wistar Han rat at 10 mg/kg, po by LC/MS method; assay type: ADME, organism-based; conditions: in vivo; outline: as §1
[10] = Drug level in Wistar Han rat at 100 mg/kg, po measured at 24 hrs by LC/MS method; assay type: ADME, organism-based; conditions: in vivo, read-out: Drug uptake
Outline: (§3)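 Single rising oral dose study in fed male Wistar Han rats, dosed PO in 10% TWEEN at the indicated doses. Plasma was obtained by centrifuging the blood, and compound levels were determined by LC/MS.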

[11] = Drug level in Wistar Han rat at 300 mg/kg, po measured at 24 hrs by LC/MS method; assay type: ADME, organism-based; conditions: in vivo, read-out: Drug uptake; outline: as §3
[12] = Tmax in Wistar Han rat at 300 mg/kg, po by LC/MS method; assay type: ADME, organism-based; conditions: in vivo; outline: as §3
[13] = target: T1, Nonstructural protein 5A (Hepatitis C virus); assay: Inhibition of NS5A M28K mutant in HCV genotype 1a infected in HuH7 replicon cells assessed as decrease in viral replication after 3 days by RT-PCR method; assay type: cell-based; conditions: Hepatitis C virus subtype 1a
[14] = system: Hepatitis C virus subtype 1a; assay: Resistance ratio of EC90 for NS5A K24R mutant in HCV genotype 1a infected in HuH7 replicon cells to EC90 for NS5A in HCV genotype 1a infected in HuH7 replicon cells; assay type: cell-based
[15] = system: Hepatitis C virus subtype 1a; assay: Resistance ratio of EC90 for NS3 R155K/V36M double mutant in HCV genotype 1a infected in HuH7 replicon cells to EC90 for NS5A in HCV genotype 1a infected in HuH7 replicon cells; assay type: cell-based
[16] = system: Hepatitis C virus subtype 1a; assay: Resistance ratio of EC90 for NS5A R81W mutant in HCV genotype 1a infected in HuH7 replicon cells to EC90 for NS5A in HCV genotype 1a infected in HuH7 replicon cells; assay type: cell-based
[17] = system: Hepatitis C virus subtype 1a; assay: Resistance ratio of EC90 for NS5A R81S mutant in HCV genotype 1a infected in HuH7 replicon cells to EC90 for NS5A in HCV genotype 1a infected in HuH7 replicon cells; assay type: cell-based
[18] = target: T1, Nonstructural protein 5A (Hepatitis C virus); assay: Inhibition of NS5A L31I mutant in HCV genotype 1b infected in HuH7 replicon cells assessed as decrease in viral replication after 3 days by RT-PCR method; assay type: cell-based; conditions: Hepatitis C virus subtype 1b
[19] = system: Nonstructural protein 5A (Hepatitis C virus), Q5L478 [UNDEFINED MUTATION]; assay: Inhibition of NS5A L31M/Y93H double mutant in HCV genotype 1b infected in HuH7 replicon cells assessed as decrease in viral replication after 3 days by RT-PCR method; assay type: cell-based; conditions: Hepatitis C virus subtype 1b
[20] = Resistance ratio of EC90 for NS5A A92K mutant in HCV genotype 1b infected in HuH7 replicon cells to EC90 for NS5A in HCV genotype 1a infected in HuH7 replicon cells; assay type: cell-based
[21] = Resistance ratio of EC90 for NS5A A92T mutant in HCV genotype 1b infected in HuH7 replicon cells to EC90 for NS5A in HCV genotype 1a infected in HuH7 replicon cells; assay type: cell-based
[22] = Resistance ratio of EC90 for NS5A F28L mutant in HCV genotype 2a infected in HuH7 replicon cells to EC90 for NS5A in HCV genotype 1a infected in HuH7 replicon cells; assay type: cell-based
[23] = target: T1, Nonstructural protein 5A (Hepatitis C virus); assay: Inhibition of NS5A A146S mutant in HCV genotype 2b infected in HuH7 replicon cells assessed as decrease in viral replication after 3 days by RT-PCR method; assay type: cell-based; conditions: Hepatitis C virus subtype 2b
[24] = target: T1, Nonstructural protein 5A (Hepatitis C virus); assay: Inhibition of NS5A A30K mutant in HCV genotype 3a infected in HuH7 replicon cells assessed as decrease in viral replication after 3 days by RT-PCR method; assay type: cell-based; conditions: Hepatitis C virus subtype 3a
[25] = Resistance ratio of EC90 for NS5A in HCV genotype 3a infected in HuH7 replicon cells to EC90 for NS5A in HCV genotype 1a infected in HuH7 replicon cells; assay type: cell-based
[26] = Resistance ratio of EC90 for NS5A in HCV genotype 4a infected in HuH7 replicon cells to EC90 for NS5A in HCV genotype 1a infected in HuH7 replicon cells; assay type: cell-based
[27] = Resistance ratio of EC90 for NS5A L30H mutant in HCV genotype 4a infected in HuH7 replicon cells to EC90 for NS5A in HCV genotype 1a infected in HuH7 replicon cells; assay type: cell-based
[28] = Resistance ratio of EC90 for NS5A L31V mutant in HCV genotype 4a infected in HuH7 replicon cells to EC90 for NS5A in HCV genotype 1a infected in HuH7 replicon cells; assay type: cell-based

**Q.** What does the source list for `COC(=O)N[C@H](C(=O)N1CCC[C@H]1c1ncc(-c2cc(F)c3c(c2)O[C@@H](c2ccc(C4CC4)s2)n2c-3cc3cc(-c4cnc([C@@H]5CCCN5C(=O)[C@@H](NC(=O)OC)[C@@H]5CCOC(C)(C)C5)[nH]4)ccc32)[nH]1)C(C)C`?
**A.** EC90 [1]: 0.0044 nM; EC90 [2]: 0.018 nM; clearance [3]: 2.9 mL/min/kg; Cmax [4]: 150 to 183 nM; Cmax [5]: 660 nM; bioavailability [6]: 6.6%; bioavailability [7]: 14.9%; Tmax [8]: 3 h; MRT [9]: 6.5 h; concentration at 24 h [10]: 72 nM; concentration at 24 h [11]: 164 nM; Tmax [12]: 5 h; EC90 [13]: 0.42 nM; Ratio [14]: < 1; Ratio [15]: < 1; Ratio [16]: < 1; Ratio [17]: < 1; EC90 [18]: 0.021 nM; EC90 [19]: 0.19 nM; Ratio [20]: 6; Ratio [21]: 1; Ratio [22]: < 1; EC90 [23]: 0.0034 nM; EC90 [24]: 0.018 nM; Ratio [25]: 2; Ratio [26]: 2; Ratio [27]: 17; Ratio [28]: 2
